*1 amine or outer side, *2 acyl side, *3 side chain or, on linkers, in order; H or OH if unused. Where a SMILES comes first, the peptide text is derived from it. Bridges are numbered along the chain shown (N, C = ends). [ ]: non-standard residue; d: D form. The star is where a group is joined. oXylylene = c1ccc(C[*:2])c(C[*:1])c1; Pent4ynoyl = C#CCCC(=O)*
How the values were obtained:
[1] = test system: HeLa cells stably expressing GFP-LC3; experiment: GFP-LC3 puncta assay of autophagic flux, with and without bafilomycin A1; assay type: cell-based
How it was run: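 HeLa cells stably expressing GFP-LC3 were given peptide for 2 h in serum-free Opti-MEM acidified with 0.15% (v/v) 6 N HCl, with or without bafilomycin A1. Cells were fixed in 2% PFA in PBS and GFP-LC3 puncta per cell were counted by fluorescence microscopy, with ≥100 cells per sample. Triplicate samples, mean ± SEM, t test versus DMSO; ≥3 independent experiments.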

[2] = Solubility as observed by the authors; assay type: physicochemical
[3] = test system: HeLa-Htt103Q cells; experiment: Htt103Q aggregate assay, cellular model of Huntington's disease; assay type: cell-based; conditions: HeLa cells expressing CFP-htt103Q, 20 μM peptide, aggregates <1 μm
How it was run: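 HeLa cells expressing CFP-Htt103Q were treated with peptide, then fixed in 2% PFA in PBS. An observer blinded to condition counted CFP-positive aggregates <1 μm by fluorescence microscopy. Scores were the percentage of cells carrying small aggregates and the number of small aggregates per cell.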

In the case of `C#CCCC(=O)N[C@H](C(=O)N[C@@H]1CSCc2ccccc2CSC[C@H](C(=O)N[C@@H](Cc2ccccc2)C(=O)N[C@@H](Cc2c[nH]cn2)C(=O)N[C@H](C(=O)N[C@@H](Cc2c[nH]c3ccccc23)C(=O)N[C@@H](Cc2c[nH]cn2)C(N)=O)[C@@H](C)CC)NC(=O)[C@H](C)NC(=O)[C@H](CC(N)=O)NC1=O)C(C)C` [DD5-o] (Pent4ynoyl-V[dC]NA[dC]FHIWH-NH2; linker 2-5 via oXylylene), the “extent of autophagy induction relative to Tat-Beclin 1 (GFP-LC3 puncta)” value ([1]; 10 μM peptide, 2 h) was “slightly less activity than Tat-Beclin 1”, the “change in GFP-LC3 puncta upon cotreatment with Baf A1” value ([1]; peptide 2 h plus bafilomycin A1) was “further increase in GFP-LC3 puncta” and the solubility in water ([2]; judged for 2D-NMR experiments) was “not soluble enough in water for 2D-NMR experiments”. The “number of small htt103Q aggregates observed per cell” value [3] was “significant decrease” and the “percentage of cells that have small htt103Q aggregates” value [3] was “significant decrease”.

In the case of “(HT)-VcNAcFHIWH (sidechain bridge or staple) [HT-DD5-o]”, the “solubility compared with DD5-o” value ([2]; medium not stated, N-terminal tag attached to DD5-o) was “equally soluble as DD5-o”.

Source: paper PMC5473019 (Journal of the American Chemical Society, 2017)
